Data: PubChem BioAssay
Active and inactive are the calls of the source.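 The calls were made as follows, unless noted: active = visual image review flags a hit and inhibition of aggregation exceeds 20%; inconclusive = visual hit but inhibition at or below 20%; inactive = no hit on visual image review.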

Legend:
[1] = inhibitors of TNFa-induced NFkB p65 translocation, primary screen, imaging, HUVEC, MLSMR starter and 10KST1 sets (AID 438;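 active = inhibition above 20% together with a positive visual image hit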;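 also: compound added about 3h40 before a 20 min TNFalpha stimulation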;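 as to inhibition: signal is the nuclear over cytoplasmic p65 intensity ratio per well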); conditions: HUVEC TNFa-induced p65 nuclear translocation; cell count: measured here: nuclei count (cytotoxicity indicator), at 2.08 µM; inhibition: at 2 µM, stronger effect = higher value, 0% TNFa-plus-vehicle, 100% no-TNFa wells
[2] = reduction of polyQ htt aggregates in cells – imaging, exon1htt(103Q)mCFP cells, high-content imaging, primary screen (AID 483); conditions: exon1htt(103Q)mCFP cell line, aggregate imaging, at 2 µM; inhibition of aggregation: stronger effect = higher value; nuclei count: measured here: cell count, toxicity;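 also: compound exposure lasted 3 days before fixation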;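 as to nuclei count: percent of the per-plate median nuclei count of sample wells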
[3] = endothelial E-selectin expression blockers – imaging, HUVEC, immunofluorescence, MLSMR starter and 10KST1 sets, primary screen (AID 487;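 active = visually confirmed hit in the image check and inhibition above 20%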;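 as to inhibition: signal is fraction of cell area covered by stained E-selectin grains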;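 as to nuclei count: 100% = median nuclei count of all wells on the same plate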); conditions: HUVEC TNFalpha-induced E-selectin immunofluorescence imaging, at 2 µM; inhibition: stronger effect = higher value; nuclei count: measured here: cell number, toxicity
[4] = biological target: Voltage-gated potassium channel subunit beta-2 (Rattus norvegicus) (UniProt P62483); test: inhibitors of rat Kvbeta2 reductase activity – biochemical, NADPH fluorescence, primary screen (AID 622;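 active = fluorescence slope higher than the sample average by over 3 SD, cut at about -0.22 in these data, passing the limit was not always enough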;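 also: slope of raw intensity against log time taken from 70 to 1610 s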); conditions: recombinant KvBeta, 4-cyanobenzaldehyde reduction, at 10 µM, stronger effect = higher value
Voltage-gated potassium channel subunit beta-2 (Rattus norvegicus), sequence (P62483 whole entry, looked up): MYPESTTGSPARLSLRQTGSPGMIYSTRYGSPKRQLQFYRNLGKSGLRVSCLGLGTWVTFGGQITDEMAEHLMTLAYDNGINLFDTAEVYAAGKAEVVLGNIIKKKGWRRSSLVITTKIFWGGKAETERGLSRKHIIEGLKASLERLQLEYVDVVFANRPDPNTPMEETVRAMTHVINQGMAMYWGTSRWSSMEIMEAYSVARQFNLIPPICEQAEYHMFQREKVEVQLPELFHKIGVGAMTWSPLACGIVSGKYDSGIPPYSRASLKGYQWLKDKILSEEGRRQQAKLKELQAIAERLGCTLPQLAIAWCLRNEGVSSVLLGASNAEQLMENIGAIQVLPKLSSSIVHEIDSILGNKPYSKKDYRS

[5] = biological target: Voltage-gated potassium channel subunit beta-2 (Rattus norvegicus) (UniProt P62483); test: enhancers of rat Kvbeta2 NADPH turnover – biochemical, NADPH fluorescence, primary screen (AID 623;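 active = NADPH fluorescence slope more negative than the mean of all samples by about 3 SD, 99.7% confidence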;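 also: fluorescence intensity change per second fitted from 20 to 320 s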); conditions: Recombinant KvBeta, NADPH fluorescence decrease slope, 10 min; at 10 µM; stronger effect = lower value
[6] = biological target: Muscarinic acetylcholine receptor M4 (Homo sapiens) (UniProt P08173); test: M4-linked GIRK flux change, two-sided – cell-based, HEK293 M4/GIRK, thallium flux, BTC-AM, M4 allosteric agonist project, primary screen (AID 625;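 active = fluorescence slope after compound addition differing from the mean of all tested samples at 99.7% confidence, mostly higher but some lower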;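 also: thallium influx through GIRK channels coupled to M4 in HEK293 cells with BTC-AM dye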); conditions: at 10 µM, actives lie on both sides
Muscarinic acetylcholine receptor M4 (Homo sapiens), sequence (P08173 whole entry, looked up): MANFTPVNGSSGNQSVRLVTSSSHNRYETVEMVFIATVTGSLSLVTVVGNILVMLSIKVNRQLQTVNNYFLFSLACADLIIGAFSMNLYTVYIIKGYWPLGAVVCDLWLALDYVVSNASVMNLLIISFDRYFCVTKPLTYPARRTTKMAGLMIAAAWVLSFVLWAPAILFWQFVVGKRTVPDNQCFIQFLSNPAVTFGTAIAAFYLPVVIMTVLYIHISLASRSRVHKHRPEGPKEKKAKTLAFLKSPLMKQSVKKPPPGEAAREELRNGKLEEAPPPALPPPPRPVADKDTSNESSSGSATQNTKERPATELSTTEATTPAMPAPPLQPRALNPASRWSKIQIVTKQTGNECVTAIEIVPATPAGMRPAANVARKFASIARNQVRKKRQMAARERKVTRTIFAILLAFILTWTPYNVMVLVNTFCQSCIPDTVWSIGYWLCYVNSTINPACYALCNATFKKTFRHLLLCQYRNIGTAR
Procedure, shortened: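 assay system = HEK293 cells with M4 receptor and GIRK channels | medium = pH 7.3 thallium assay buffer | doses = 10 µM final, single point | timing = cells overnight at 37 °C, BTC-AM loading 1 h, reads 2 min total | signal = BTC-AM fluorescence, 1 Hz kinetic reads | read-out = post-addition slope, 15–24 s, of baseline-normalized fluorescence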

[7] = blockers of RIG-like receptor reporter activation – cell-based, Sendai virus stimulus, luciferase, 10K MLSCN set, TLR/RLR signaling modifier project, primary screen (AID 602276;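 active = inhibition at or above 50% at 10 µM; inactive = inhibition below 50%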;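 also: firefly luciferase from ISG56 promoter only with Renilla not read in this screen; 0% = Sendai virus plus DMSO and 100% = medium plus DMSO without virus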); conditions: HEK293 RL24 IRF3 luciferase reporter, at 10 µM, stronger effect = higher value
[8] = TLR3 IRF3 reporter activation blockers – cell-based, poly I:C stimulus, luciferase, 10K MLSCN set, primary screen (AID 602277;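 active = inhibition of the reporter signal at or above 50%; inactive = inhibition below 50%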); conditions: HEK293-TLR3 RL24 IRF3 luciferase reporter, at 10 µM, stronger effect = higher value

Row | Compound | cell count [1] | inhibition [1] | inhibition of aggregation [2] | nuclei count [2] [%] | inhibition [3] | nuclei count [3] [%] | fluorescence slope [4] | NADPH fluorescence slope [5] | fluorescence slope [6] | inhibition [7] | inhibition [8]
1 | CCOC(=O)C1CCN(C(=O)c2c(-c3c(Cl)cccc3Cl)noc2C)CC1 | 376 | 1.6% (inactive) | 20.9% (inactive) | 94.8 | -89.8% (inactive) | 110 | -0.557 (inactive) | -4.4e-05 (inactive) | 0.00598 (inactive) | 4.89% (inactive) | 12.6% (inactive)
2 | COC(=O)c1ccc2c(=O)n(Cc3ccco3)c(SCC(=O)Nc3ccc(C)c(Cl)c3)nc2c1 | 445 | 5% (inactive) | 10.1% (inactive) | 115 | 4.9% (inactive) | 91 | -0.436 (inactive) | -2.2e-05 (inactive) | 0.00926 (inactive) | 13.7% (inactive) | 28.2% (inactive)
3 | CCN1CCCC1CNCc1ccc(Cl)cc1Cl (configuration not stated) | 474 | 13.6% (inactive) | 1.2% (inactive) | 87.1 | -106% (inactive) | 152 | -0.316 (inactive) | -1.4e-06 (inactive) | 0.0068 (inactive) | -5.98% (inactive) | 5.14% (inactive)
4 | COC(=O)c1c(NC(=O)C2CC=CCC2C(=O)O)sc(C(N)=O)c1C (configuration not stated) | 654 | -2.4% (inactive) | 7.8% (inactive) | 96.4 | -10.1% (inactive) | 113 | -0.495 (inactive) | -4.4e-05 (inactive) | 0.00475 (inactive) | 0.24% (inactive) | 11% (inactive)
5 | CC1CCN(C(=O)C2CCN(S(=O)(=O)c3cnc[nH]3)CC2)CC1 | 464 | 2.5% (inactive) | 22% (inactive) | 90.5 | -170% (inactive) | 116 | -0.553 (inactive) | -1.4e-05 (inactive) | 0.00577 (inactive) | 15.5% (inactive) | 19.2% (inactive)
6 | Cc1nnc(SCCn2c(N3CC(C)CC(C)C3)nc3c2c(=O)n(C)c(=O)n3C)s1 (configuration not stated) | 207 | 3.4% (inactive) | 10.1% (inactive) | 84.9 | 60.7% (active) | 81.2 | -0.598 (inactive) | -2.7e-05 (inactive) | 0.00478 (inactive) | 15.7% (inactive) | 21.2% (inactive)
7 | CC(=O)Nc1nc(-c2ccc(Cl)cc2)nc(C)c1C(C)=O | 577 | 0.5% (inactive) | -13.8% (inactive) | 92.9 | -9.1% (inactive) | 90.1 | -0.261 (inactive) | -3.2e-05 (inactive) | 0.00747 (inactive) | 2.94% (inactive) | 6.23% (inactive)
